Assay outcomes as filed in PubChem.
Hits are enriched below; roughly 0.74% of the tested compounds scored in any of these assays.
RGS16-Gao: RGS16-Galphao interaction regulator (human); bead-based flow cytometry RGS16-Galphao binding, fluorescence; actives lie on both sides; binding response (% of control), % at 10 µM; actives 0.38% (n = 220,000);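 also: Galphao activated by GDP with aluminum fluoride before binding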
Target sequence (O15492 whole entry, looked up): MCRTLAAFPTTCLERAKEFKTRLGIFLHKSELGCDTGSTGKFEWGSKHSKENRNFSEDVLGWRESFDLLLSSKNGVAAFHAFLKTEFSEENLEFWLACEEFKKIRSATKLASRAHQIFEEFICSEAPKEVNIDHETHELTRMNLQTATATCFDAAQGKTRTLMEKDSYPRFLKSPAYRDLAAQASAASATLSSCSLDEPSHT
Target sequence (P09471 whole entry, looked up): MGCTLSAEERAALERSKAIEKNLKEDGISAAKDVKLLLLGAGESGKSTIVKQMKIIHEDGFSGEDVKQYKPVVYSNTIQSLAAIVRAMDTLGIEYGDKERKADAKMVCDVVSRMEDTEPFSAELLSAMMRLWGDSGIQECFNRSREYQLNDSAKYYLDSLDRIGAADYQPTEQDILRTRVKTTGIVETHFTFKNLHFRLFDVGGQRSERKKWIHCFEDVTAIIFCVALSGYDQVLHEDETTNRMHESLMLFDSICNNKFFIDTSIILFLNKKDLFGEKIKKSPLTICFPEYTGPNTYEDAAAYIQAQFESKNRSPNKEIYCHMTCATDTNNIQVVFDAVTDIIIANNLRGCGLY
RGS8-Gao: human RGS8-Galphao interaction regulation. actives 0.34% (n = 220,000). P09471. response (percent of control binding), % at 10 µM. multiplexed bead flow cytometry, RGS8-Galphao binding; actives lie on both sides; in the data active = response below about 60% or above about 140%; inactive = in between;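 also: Galphao activated as the GDP aluminium fluoride complex binding bead-coupled RGS8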
Target sequence (P09471 whole entry, looked up): as above
Calb biofilm kill: mixtures killing C. albicans biofilm | C. albicans biofilm persisters + clotrimazole, fluorescence viability; primary screen in compound mixtures of four per well | AID 1242 | inhibition, % at 7.6 µM | actives 0.02% (n = 120,000);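 active = inhibition above 30.3% in the primary screen of four-compound pools, then above 30% when the compound was retested; inconclusive = passed the primary limit but could not be retested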;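 also: compounds exposed to preformed 24 h biofilms for 48 h; 0% = untreated biofilm control and 100% = clotrimazole plus chlorhexidine kill blank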
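Test system: C. albicans biofilms. Buffer or medium: RPMI/MOPS medium, pH 7.0. Timing: 48 h compound exposure at 37 °C. Technique: Alamar Blue fluorescence. Evaluation: percent inhibition of biofilm viability.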
RGS7-Gao reg: modulates binding of RGS7 to human Galphao; Multiplexed bead flow cytometry; actives lie on both sides; actives 0.35% (n = 220,000); binding response (% of control), % at 10 µM; P09471; AID 1439; in the data active = binding response below about 49% or above about 150%; inconclusive = no clear call, values can overlap the other calls; inactive = in between;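 also: fluorescent Galphao held in activated GDP-AlF4 state binding bead-coupled RGS7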
RGS4-Gao reg: modulates binding of RGS4 to human Galphao; P09471; Multiplexed bead flow cytometry; actives lie on both sides; binding response (% of control), % at 10 µM; actives 0.33% (n = 220,000); AID 1415; in the data active = binding response below about 49% or above about 150%; inactive = in between;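 also: fluorescent Galphao activated with aluminum fluoride binding bead-coupled RGS4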
RGS-Gao: regulators of human RGS4-Galphao interaction; shares compounds with RGS16-Gao; multiplexed bead flow cytometry, RGS–Galpha-o binding; RGS4–Galpha-o binding response, % at 10 µM; actives 99% (n = 1,600); AID 1504;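 also: fluorescently labeled Galpha-o bound to GDP with aluminium fluoride binding biotinylated RGS beads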
Avidin counter: biotin-avidin bead binding disruption counter-screen; shares compounds with RGS16-Gao; streptavidin beads, fluorescein-biotin binding, flow cytometry; inhibition, % at 10 µM; 1,700 tested, under 10 active; AID 1783;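 active = inhibition above 50%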;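 also: median green fluorescence of gated singlet beads compared with DMSO control wells; 0% = DMSO wells and 100% = complete loss of bead fluorescence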
RGS8-Gao single: RGS8-Galphao interaction regulation, single point confirmation; binding response (% of control), % at 10 µM; shares compounds with RGS16-Gao; bead-based flow cytometry RGS8-Galphao binding, fluorescence; actives lie on both sides; AID 1836; actives 3% (n = 1,700); in the data active = binding response below about 72% or above about 130%; inactive = in between;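 also: Galphao activated as GDP AlF4 complex before binding bead RGS8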
RGS7-Gao confirm: confirmation of regulators of human RGS7-Galphao interaction; shares compounds with RGS16-Gao; bead-based flow cytometry RGS7-Galphao binding; actives lie on both sides; response (percent of control binding), % at 10 µM; actives 7.8% (n = 1,700); AID 1837; in the data active = response below about 75% or above about 130%; inactive = in between;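 also: fluorescent Galphao activated with GDP and aluminum fluoride binding bead-coupled RGS7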
RGS16-Gao single: confirmation of regulators of human RGS16-Galphao interaction | AID 1838 | shares compounds with RGS16-Gao | bead-based flow cytometry, RGS16-Galphao binding; actives lie on both sides | actives 4% (n = 1,700) | response (% of control binding), % at 10 µM; in the data active = response below about 74% or above about 130%; inactive = in between;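 also: Galphao activated as the GDP aluminium fluoride complex binding bead-coupled RGS16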
RGS4-Gao confirm: confirmation of regulators of human RGS4-Galphao interaction; shares compounds with RGS16-Gao; RGS4-Galphao binding, multiplexed bead flow cytometry; actives lie on both sides; AID 1840; actives 4% (n = 1,700); binding response (% of control), % at 10 µM; in the data active = binding response below about 74% or above about 130%; inactive = in between
RGS19-Gao single: confirmation of regulators of human RGS19-Galphao interaction; shares compounds with RGS16-Gao; bead-based flow cytometry RGS19-Galphao binding; actives lie on both sides; response (percent of control binding), % at 10 µM; actives 5% (n = 1,700); AID 1841; in the data active = response below about 50% or above about 160%; inactive = in between;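 also: 100% = no compound control and 0% = blank background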
An asterisk follows results filed as active; ? = inconclusive; · = no result shown; [ ] = remark or other dose. Unless noted, no rule for the calls is given here.

SMILES | RGS16-Gao | RGS8-Gao | Calb biofilm kill | RGS7-Gao reg | RGS4-Gao reg | Avidin counter | RGS8-Gao single | RGS7-Gao confirm | RGS16-Gao single | RGS4-Gao confirm | RGS19-Gao single | others
CC(=O)c1ccc(NS(=O)(=O)c2c(C)cc(C)cc2C)cc1 | 116 | 104 | 16 | 93 | 95 | · | · | · | · | · | ·
CN(C)CCC(O)(c1ccccc1)c1ccccc1 | 141 | 115 | · | 107 | 105 | · | · | · | · | · | ·
O=C(O)/C=C\c1ccccc1Oc1ccc(F)cc1 | 101 | 100 | 30 | 167*[activator] | 127 | 1 | 103 | 86 | 98 | 97 | 98 | RGS-Gao=127*
Cc1nnc(NC(=O)CSc2nc(N)c(NC(=O)c3cccs3)c(=O)[nH]2)s1 | 104 | 104 | 18 | ? | 105 | · | · | · | · | · | ·
CCOc1ccccc1NS(=O)(=O)N(C)C | -853 | 65 | · | 61 | 11* | -1 | 100 | 96 | 98 | 94 | 102
O=C(Cn1cncn1)c1ccc(F)cc1F | 62 | 84 | 8 | 97 | 96 | · | · | · | · | · | ·
Cc1ccc(C)c(NC(=O)CSc2nnc(-c3ccccc3)n2N)c1 | 428 | 141*[activator] | · | 112 | 119 | -1 | 100 | 95 | 101 | 98 | 91 | RGS-Gao=119*
Cc1nn(Cc2ccccc2Cl)c2sc(C(=O)Nc3ccccc3N3CCOCC3)cc12 | 105 | 100 | 7 | 95 | 97 | · | · | · | · | · | ·
Cc1nc(NC(=O)/C=C/c2ccccc2)sc1C(=O)N1CCCCC1 | 68 | 91 | 3 | 99 | 104 | · | · | · | · | · | ·
C=CCOC(=O)C(=O)/C=C/c1c(C)n(C)n(-c2ccccc2)c1=O | 132 | 107 | 15 | 154*[activator] | 150*[activator] | 0 | 102 | 106 | 104 | 105 | 99
Cc1ccc(/C=C/C2=Cc3c(sc(NC(=O)CSc4n[nH]c(N)n4)c3C#N)C(C)(C)C2)o1 | 78 | 71 | · | 93 | 98 | · | · | · | · | · | ·
CC1(C)CC(=O)C(C=Nc2ccc(NC3=C(C#N)C(=O)CC(C)(C)C3)cc2)=C(O)C1 | 101 | 100 | 16 | ? | 99 | · | · | · | · | · | ·
Cc1cccc(NC(=S)NC2CC3C=CC2C3)c1 (stereo unspecified) | 108 | 104 | 16 | ? | 108 | · | · | · | · | · | ·
CCOP(=O)(OCC)C(Nc1ccc(F)cc1)c1ccccc1 (stereo unspecified) | · | · | 8 | · | 149 | 1 | 100 | 94 | 99 | 99 | 94
Cc1ccc(CN2CCN(/N=C/c3ccc(C(=O)O)cc3)CC2)cc1 | 98 | 100 | 10 | 98 | 100 | · | · | · | · | · | ·
CSc1nc(-c2ccccc2)nn1S(=O)(=O)c1ccccc1 | 199*[activator] | 104 | 15 | 171*[activator] | 173*[activator] | -2 | 104 | 105 | 104 | 103 | 103
Cc1ccc(-n2c(CCc3nc4ccccc4[nH]3)n[nH]c2=S)cc1 | 109 | 101 | -11 | 103 | 103 | · | · | · | · | · | ·
Cn1c(NCc2cc(Br)ccc2O)nc2ccccc21 | 291 | 141*[activator] | · | 116 | 119 | -2 | 95 | 72* | 85 | 85 | 80 | RGS-Gao=119*
Cc1ccc(NC(=S)N(Cc2ccccc2)C(C)C)cc1 | 37 | 67 | 12 | ? | 27* | 0 | 104 | 106 | 105 | 106 | 109
COc1ccc(C(=O)Cc2ccc(OC)c(OC)c2)cc1 | · | · | · | · | · | -1 | 101 | 99 | 104 | 101 | 107
O=C1OCC=C1NNC(=O)c1cccnc1 | 103 | 101 | 12 | ? | 101 | · | · | · | · | · | ·
CCOC(=O)CC(=O)CSCC(=O)Nc1ccc(C)cc1 | 36 | 57* | · | 43* | 47* | 0 | 105 | 107 | 105 | 106 | 102
O=C(Cc1ccc(Cl)cc1)NNC(=S)NC(=O)c1cccnc1 | 95 | 95 | 14 | 93 | 93 | · | · | · | · | · | ·
CCOc1cccc2cc(-c3nnc(NCc4ccc5c(c4)OCO5)s3)c(=O)oc12 | · | · | 17 | · | · | -1 | 105 | 105 | 120 | 107 | 167*[activator]
O=[N+]([O-])c1cc2cccnc2c2ncccc12 | 124 | 118 | 8 | ? | 113 | · | · | · | · | · | ·
SMILES | RGS16-Gao | RGS8-Gao | Calb biofilm kill | RGS7-Gao reg | RGS4-Gao reg | Avidin counter | RGS8-Gao single | RGS7-Gao confirm | RGS16-Gao single | RGS4-Gao confirm | RGS19-Gao single | others
Cc1cc(C)cc(C(=O)OCC(=O)NCc2cccs2)c1 | 176*[activator] | 125 | -7 | 107 | 110 | -1 | 96 | 93 | 95 | 96 | 97 | RGS-Gao=110*
CC1CCCC(NC(=O)COC(=O)c2sc3ccccc3c2Cl)C1C (stereo unspecified) | 0.2* | 9.4* | 22 | -6.9* | 4.5* | -1 | 99 | 96 | 100 | 100 | 98
Cc1cc[n+]2n1CC(O)C2 (stereo unspecified) | · | · | 10 | · | · | 2 | 103 | 97 | 101 | 103 | 85
CCN(CC)c1ccc(NC(=O)Nc2cccc(C(C)=O)c2)cc1 | -17* | 5.3* | · | -3.4* | -7.5* | 1 | 97 | 94 | 97 | 92 | 96
Cc1c(Cl)cn2c(=O)cc(CN3CCN(c4ccc(F)cc4)CC3)nc2c1Cl | 99 | 100 | 7 | 100 | 101 | · | · | · | · | · | ·
CCCCN=Cc1c(C)[nH]n(-c2ccccc2)c1=S | 105 | 102 | 10 | 110 | 105 | · | · | · | · | · | ·
Cc1csc(NC(=O)c2cncc(Br)c2)n1 | 109 | 103 | -1 | 109 | 105 | · | · | · | · | · | ·
O=C(N/N=C/c1ccc(O)cc1)c1cc(C23CC4CC(CC(C4)C2)C3)[nH]n1 | 82 | 88 | 22 | ? | 84 | · | · | · | · | · | ·
CNC(=O)COC(=O)c1cc(-c2ccccc2)nn1-c1ccccc1 | 109 | 108 | 11 | 109 | 102 | · | · | · | · | · | ·
